In the library only some 2.9% were active in any assay of this set; here they are far more common.
KLK7 zymogen act = proKLK7 zymogen activators, primary screen, biochemical, fluorescence intensity; Kallikrein-7 (Homo sapiens), P49862; purified proKLK7, EDANS-DABCYL substrate fluorescence; 100% is mature enzyme control, 0% vehicle; activation, % at 7 µM; hit rate 0.9% among 370,000; AID 652039, 2013;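 active = activation above the mean of all tested compounds plus 3 SD, computed per campaign excluding outliers beyond control limits, cut at about 13% in these data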
Target sequence (P49862 whole entry, looked up): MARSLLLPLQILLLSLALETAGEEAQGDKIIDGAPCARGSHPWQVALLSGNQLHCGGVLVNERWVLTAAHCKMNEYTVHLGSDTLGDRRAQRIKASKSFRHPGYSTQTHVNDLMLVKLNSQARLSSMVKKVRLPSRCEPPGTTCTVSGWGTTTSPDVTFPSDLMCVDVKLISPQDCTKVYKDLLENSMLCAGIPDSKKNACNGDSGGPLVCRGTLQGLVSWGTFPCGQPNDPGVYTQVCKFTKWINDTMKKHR
DDE Tn6 FP inh = inhibitors of Tn6 peptide binding to fibrin DD(E), primary screen, biochemical, fluorescence polarization, human fibrin, Tn6 probe. Fibrin DD(E) TRITC-Tn6 fluorescence polarization displacement. inhibition, % at 8.3 µM. hit rate 0.21% among 370,000. Fibrinogen beta chain (Homo sapiens), P02675;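 active = inhibition above a per-campaign cutoff: mean of compounds within control limits plus 3 SD, cut at about 15% in these data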
Target sequence (P02675 whole entry, looked up): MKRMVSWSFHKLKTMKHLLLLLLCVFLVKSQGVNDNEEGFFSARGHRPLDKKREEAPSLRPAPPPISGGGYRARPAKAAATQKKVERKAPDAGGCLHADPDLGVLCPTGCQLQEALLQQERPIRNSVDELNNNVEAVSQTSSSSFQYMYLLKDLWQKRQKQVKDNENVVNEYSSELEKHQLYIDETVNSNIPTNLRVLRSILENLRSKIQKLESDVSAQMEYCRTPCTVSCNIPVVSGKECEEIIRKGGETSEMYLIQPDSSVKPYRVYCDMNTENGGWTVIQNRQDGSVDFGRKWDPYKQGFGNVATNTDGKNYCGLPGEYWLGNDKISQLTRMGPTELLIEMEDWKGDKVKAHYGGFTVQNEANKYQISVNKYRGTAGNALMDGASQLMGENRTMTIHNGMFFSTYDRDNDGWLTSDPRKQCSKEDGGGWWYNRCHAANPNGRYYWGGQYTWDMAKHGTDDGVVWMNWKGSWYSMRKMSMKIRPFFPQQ
CRFBP-R2 agonist = agonists of CRF-BP/CRF-R2 complex, primary screen, cell-based, HEK293, calcium dye fluorescence, uHTS; CRF-binding protein / CRF receptor 2 complex (human); calcium dye fluorescence (FLIPR); percent of saturating CRF peptide response; activation, % at 13.2 µM; hit rate 0.46% among 350,000; AID 588473, 2011;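 active = activation of at least 50%, plus an integration ratio under a set limit after plate pattern correction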
DDE Tn7 FP inh = inhibitors of Tn7 peptide binding to fibrin DD(E), primary screen, biochemical, fluorescence polarization, human fibrin, Tn7 probe. inhibition, % at 8.3 µM. AID 720508, 2013. hit rate 0.13% among 370,000. Fibrinogen beta chain (Homo sapiens), P02675. FP displacement of FITC-Tn7 peptide from fibrin DD(E); 0% = median of compound wells per plate;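 active = inhibition above the mean of compounds falling within the control limits plus 3 SD of them, cut at about 14% in these data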
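Measure: % inhibition scaled between sample-field median and high-control FP; Test system: human fibrin DD(E); Quantity: 2 µM final DD(E) protein; Doses: one dose, 8.3 µM nominal; Schedule: compound with protein 10 min, then 3 h after probe, room temperature; Detection: fluorescence polarization; Medium: Tris buffer with calcium and detergent, pH 7.8.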
CRFBP-R2 block = antagonists of CRF-BP/CRF-R2 complex, primary screen, cell-based, HEK293, calcium dye fluorescence, uHTS. CRF-induced calcium fluorescence. hit rate 0.59% among 350,000. inhibition, % at 11.8 µM. AID 588475, 2011;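 active = inhibition of the ligand-induced calcium signal above about 50% at the single tested concentration, limit read from the data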
CendR NRP1 mod = modulators of CendR peptide binding to NRP-1, primary screen, biochemical, fluorescence polarization, uHTS. Neuropilin-1 (Homo sapiens), O14786. FAM-RPARPAR peptide binding to NRP-1. inhibition, % at 25 µM. hit rate 0.85% among 360,000. AID 602438, 2012;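 active = inhibition or corrected inhibition above about 18%, plus a signal ratio from 0.5 to 1.5, limit read from the data, passing the limit was not always enough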
Of the large screens only hits and unclear results are named; the others gave an inactive call.

O=C(O)CCN1C(=O)/C(=C/c2ccc(F)cc2F)SC1=S	none (no result: KLK7 zymogen act, CRFBP-R2 agonist, CRFBP-R2 block, CendR NRP1 mod)
COc1cc(CCC(=O)NC2(C)CCS(=O)(=O)C2)cc(OC)c1OC (stereo not drawn)	CRFBP-R2 block 53
CCNC(=O)NC(=O)COC(=O)c1ccccc1SCC(=O)NC(=O)NCC	KLK7 zymogen act 39
Cc1ccc(C2=CC(c3ccccc3)n3ncnc3N2)cc1 (stereo not drawn)	KLK7 zymogen act 53.4
O=C(NNC(=S)NC(=O)c1cccs1)c1ccc(O)cc1	none
CC(C)CN(CC(C)C)C(=O)CCCC(=O)N(CC(C)C)CC(C)C	CRFBP-R2 block 52.5
CC(C)C(C(=O)NCc1ccccc1)N1CCN(CCN2CCOCC2)CC1 (stereo not drawn)	none (no result: CRFBP-R2 agonist, CRFBP-R2 block, CendR NRP1 mod)
N#CC1=C(N)NC(SCc2ccc(Br)cc2)=C(C#N)C12CCCCC2	none
COC(=O)c1cccc(NC(=O)c2cccc(OC)c2)c1	CendR NRP1 mod 23.1
CC(=O)Nc1nnc(COc2ccc(Cl)cc2)s1	none
O=C(c1ccc(N2CCNCC2)cc1)c1cccnc1	CRFBP-R2 block 62
COc1ccc(N=C2C(=Nc3ccc(OC)cc3)N(c3ccc(N(C)C)cc3)C(=S)N2c2ccc(OC)cc2)cc1	CendR NRP1 mod 26
Cc1ccccc1N1CCN(S(=O)(=O)c2ccc3c(c2)n(C)c(=O)c(=O)n3C)CC1	none (no result: CRFBP-R2 agonist, CRFBP-R2 block, CendR NRP1 mod)
Cc1cc(NCCCOC(C)C)n2c(nc3ccccc32)c1C#N	none
CC1=Nc2ccc(Br)cc2C(c2ccccc2)N1CC(=O)O (stereo not drawn)	none
Cc1ccc(CNC(=O)c2ccc3c(c2)S(=O)(=O)c2ccccc2C3=O)o1	none
CC(=O)c1ccc(N2CCN(C(=O)c3cccc(Oc4ccccc4)c3)CC2)cc1	CRFBP-R2 block 78
c1ccc(Cn2ccc3ccc(-c4ccc5ccn(Cc6cccc(-c7ccsc7)c6)c5c4)cc32)cc1	none (no result: CRFBP-R2 agonist, CRFBP-R2 block, CendR NRP1 mod)
O=C(CC[C@H]1O[C@@H](n2cnc3c(NC(=O)c4ccccc4)ncnc32)[C@H](O)[C@@H]1O)NCC(F)(F)F	CendR NRP1 mod 20 (no result: CRFBP-R2 agonist, CRFBP-R2 block)
O=S(=O)(c1cccc2nsnc12)N1CCCC1	none
CCCCn1c(N)c(N(CCOC)C(=O)C2CCN(S(=O)(=O)c3ccc(C)cc3)CC2)c(=O)[nH]c1=O	none
Cc1cc(NC(=O)CCSc2nc(-c3ccco3)cc(C(F)(F)F)n2)no1	CRFBP-R2 block 91
CCCCNC(=O)NS(=O)(=O)c1ccc(NC(=O)CSc2nnc(-c3cccs3)n2-c2ccc(OC)cc2)cc1	none (no result: CRFBP-R2 agonist, CRFBP-R2 block, CendR NRP1 mod)
CC(Oc1ccc(Br)cc1)C(=O)N1CCc2ccccc21 (stereo not drawn)	CRFBP-R2 agonist 222
COc1cccc(C(=O)OCC(=O)NCCC2=CCCCC2)c1	CRFBP-R2 block 102.8
CCCn1c(=O)c(C(=O)NNC(=O)c2ccccc2Cl)c(O)c2ccccc21	CRFBP-R2 agonist 66
O=S(=O)(c1cc2ccccc2s1)n1c(CN2CCOCC2)nc2ccccc21	none (no result: CRFBP-R2 agonist, CRFBP-R2 block, CendR NRP1 mod)
C#CCCCN([C@H](C(=O)OC)C(C)C)S(=O)(=O)c1ccccc1Br	none (no result: CRFBP-R2 agonist, CRFBP-R2 block, CendR NRP1 mod)
CCCCCc1cccc2[nH]cc(-c3ccccc3)c12	none (no result: CRFBP-R2 agonist, CRFBP-R2 block, CendR NRP1 mod)
CCN(Cc1cn(Cc2ccc(C)cc2)nn1)S(=O)(=O)c1ccccc1Br	none (no result: CRFBP-R2 agonist, CRFBP-R2 block, CendR NRP1 mod)
COc1cccc(CN2CCN(Cc3ccco3)CC2)c1	CendR NRP1 mod 21.5
C#CCOc1nc(C)cc(C)c1S(=O)(=O)c1ccccc1C	CendR NRP1 mod 35
O=C(OCC(=O)N1CCN(c2ccccc2)CC1)c1ccccn1	CRFBP-R2 block 53
CCOc1ccc(-c2cc(NC(=O)c3c(F)cccc3F)c(C(=O)O)s2)cc1	none
COc1cc(NC(=O)c2ccc(-c3cccnc3)c3ccoc23)cc(OC)c1OC	none (no result: CRFBP-R2 agonist, CRFBP-R2 block)
O=C(OC12CCCN(C1)/C(=C/c1ccc(Cl)cc1)C2)c1ccno1 (stereo not drawn)	none (no result: CRFBP-R2 agonist, CRFBP-R2 block, CendR NRP1 mod)
COc1cc(/C=N/NC(=O)c2ccc(NC(=O)C3CC3)cc2)ccc1OC(C)=O	CendR NRP1 mod 26.9
O=C(NNC(=O)c1cccc(S(=O)(=O)N2CCCCC2)c1)c1ccccc1	CRFBP-R2 block 103.3
O=C(NCCc1ccccn1)c1ccc2c(c1)ncn2C1CCCCC1	none (no result: CRFBP-R2 agonist, CRFBP-R2 block, CendR NRP1 mod)
NC(=O)COC(=O)c1ccccc1SCC(=O)NC1CCCCCCC1	none
COC(=O)/C=C/c1ccccc1S(=O)(=O)N(Cc1ccccc1)Cc1ccco1	CendR NRP1 mod 17
O=C(NNC(=O)c1ccccc1Br)c1cccs1	CendR NRP1 mod 25
CC(=O)c1ccc2c(c1)C1C=CCC1C(C(=O)O)N2 (stereo not drawn)	none
COc1ccc2c(c1)[C@@]1(NCCc3c1[nH]c1ccc(OC)cc31)C(=O)N2	none (no result: CRFBP-R2 agonist, CRFBP-R2 block, CendR NRP1 mod)
CN1CCCCC(NC(=O)c2c(F)cccc2F)C1=O (stereo not drawn)	none (no result: CRFBP-R2 agonist, CRFBP-R2 block, CendR NRP1 mod)
CCN(CC)c1nc(C#N)nc(N(CC)CC)n1	none
CCOc1cnn(Cc2ccccc2)c(=O)c1SCc1ccccc1	CendR NRP1 mod 28
COc1nc(C)cc(C)c1S(=O)(=O)c1ccccc1C	none
O=C(CCc1ccccc1)N[C@H]1[C@@H](OC(=O)c2cnccn2)CCC[C@]12C(=O)N(Cc1ccccc1)c1ccccc12	none (no result: CRFBP-R2 agonist, CRFBP-R2 block, CendR NRP1 mod)
Cc1ccnc(NC(=O)C2CCN(S(=O)(=O)c3ccc4ccccc4c3)CC2)c1	none
C=CCN(C(=O)CSc1nc2c(sc3ccccc32)c(=O)n1CCN(CC)CC)c1ccccc1	CendR NRP1 mod 25.1
CCc1cc2c(nc1CC)CCCN2S(=O)(=O)c1ccccc1	none (no result: CRFBP-R2 agonist, CRFBP-R2 block, CendR NRP1 mod)
O=C(CSc1nc(-c2ccco2)cc(C(F)(F)F)n1)NCCCN1CCOCC1	CRFBP-R2 block 51
Nn1c(SCC(=O)Nc2cc(C(F)(F)F)ccc2Cl)nnc1-c1n[nH]c2c1CCC2	none (no result: CRFBP-R2 agonist, CRFBP-R2 block, CendR NRP1 mod)

Compound activity (PubChem BioAssay)
